For assay [1], the system named is Rattus norvegicus. Kind of assay: Reduction in food intake in Wistar rat at 10 mg/kg, ip after 1440 mins. Set-up: dose 10 mg/kg. Type of assay: functional, organism-based. The method, boiled down:
(§1)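 Adult male Wistar rats, about 400 g, housed singly under an inverted 12:12 h cycle, with free access to chow and water. Groups of n = 6–8 were matched on body weight and intake and given 0, 0.1, 1 or 10 mg/kg ip, suspended in saline with a few drops of Tween 80, 30 min before lights off. Food and water were weighed at 60–360 and 1440 min. Newman–Keuls test against vehicle.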

In assay [2] the test system is Rattus norvegicus. Kind of assay: Reduction in cumulative food intake in Wistar rat at 10 mg/kg, ip measured 360 mins after lights off. The conditions noted are these: 6 h, route intraperitoneal. Type of assay: functional. The method, boiled down:
as §1

The species entered for another assay is Homo sapiens. In words: Selectivity index, ratio of Ki for human recombinant CB2 receptor to Ki for human recombinant CB1 receptor.
Assay [3] relates to Rattus norvegicus. Kind of assay: Reduction in cumulative food intake in Wistar rat at 10 mg/kg, ip measured 60 mins after lights off relative to control. Type of assay: functional. The note with it: 1 h, route intraperitoneal. The method, boiled down: as §1
The target in the next assay is Cannabinoid receptor 2 (Homo sapiens, UniProt P34972). Kind of assay: Displacement of [3H]CP-55940 from human recombinant CB2 receptor expressed in HEK cells. Type of assay: cell-based, HEK293.
Assay [4] has as its system Rattus norvegicus. Kind of assay: Reduction in cumulative water intake in Wistar rat at 0.1 to 10 mg/kg, ip measured 360 mins after lights off. Type of assay: functional, organism-based. The method, boiled down:
as §1

Assay [5] relates to Rattus norvegicus. Kind of assay: Reduction in cumulative water intake in Wistar rat at 0.1 to 10 mg/kg, ip after 1440 mins. Type of assay: functional, organism-based. Put shortly:
as §1

The subject of assay [6] is Rattus norvegicus. In words: Reduction in cumulative food intake in Wistar rat at 1 mg/kg, ip measured 360 mins after lights off. Type of assay: functional. The method, boiled down: as §1
A further assay has as its target Cannabinoid receptor 1 (Homo sapiens, UniProt P21554). In words: biochemical. Type of assay: cell-based, HEK293.
The test system of assay [7] is Rattus norvegicus. Kind of assay: Reduction in food intake in Wistar rat at 1 mg/kg, ip after 1440 mins. Also on record: dose 1 mg/kg. Type of assay: functional, organism-based. The method, boiled down:
as §1

The values that follow come from ChEMBL document CHEMBL1154113, “Synthesis, cannabinoid receptor affinity, molecular modeling studies and in vivo pharmacological evaluation of new substituted 1-aryl-5-(1H-pyrrol-1-yl)-1H-pyrazole-3-carboxamides. 2. Effect of the 3-carboxamide substituent on the affinity and selectivity profile” (Bioorg Med Chem, 2009).

One may read the inhibition in vivo as the drop in the measured response relative to a control, in per cent. Low readings indicate a weak effect, high ones a strong effect. As a reminder, the Ki is the dissociation constant of the complex between target and ligand, obtained from inhibition or displacement.

The structures appear in SMILES notation. Calls of active or inactive are those of the source. The calls are words filed in the database; no cut-off is given here.

Sequence of Cannabinoid receptor 2 (P34972 whole entry): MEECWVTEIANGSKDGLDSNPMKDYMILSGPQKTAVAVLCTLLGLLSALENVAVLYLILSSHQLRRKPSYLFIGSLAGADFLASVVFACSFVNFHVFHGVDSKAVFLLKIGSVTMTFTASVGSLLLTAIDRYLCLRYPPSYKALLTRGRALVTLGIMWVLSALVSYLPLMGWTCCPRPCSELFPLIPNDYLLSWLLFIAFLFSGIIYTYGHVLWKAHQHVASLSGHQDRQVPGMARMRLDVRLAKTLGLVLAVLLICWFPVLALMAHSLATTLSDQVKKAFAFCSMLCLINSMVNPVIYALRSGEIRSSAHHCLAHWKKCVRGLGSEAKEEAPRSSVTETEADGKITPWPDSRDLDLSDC
Sequence of Cannabinoid receptor 1 (P21554 whole entry): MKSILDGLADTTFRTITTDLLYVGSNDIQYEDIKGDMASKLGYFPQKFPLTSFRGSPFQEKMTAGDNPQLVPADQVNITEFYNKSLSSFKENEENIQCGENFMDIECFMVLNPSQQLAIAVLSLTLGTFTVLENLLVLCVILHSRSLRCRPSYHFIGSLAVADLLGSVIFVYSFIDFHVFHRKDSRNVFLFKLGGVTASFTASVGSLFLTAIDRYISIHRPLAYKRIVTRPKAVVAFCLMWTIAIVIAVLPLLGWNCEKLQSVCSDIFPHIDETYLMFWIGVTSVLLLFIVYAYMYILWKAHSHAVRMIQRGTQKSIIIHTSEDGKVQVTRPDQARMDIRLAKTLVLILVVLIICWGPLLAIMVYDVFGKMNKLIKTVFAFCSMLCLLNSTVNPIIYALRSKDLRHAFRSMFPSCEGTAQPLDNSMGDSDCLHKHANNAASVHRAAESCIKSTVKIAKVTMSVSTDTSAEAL

Regarding `Cc1c(C(=O)NCCc2ccc(Cl)cc2)nn(-c2ccc(F)cc2F)c1-n1c(C)ccc1C`, the result in the assay on Rattus norvegicus [1] and in the assay on Rattus norvegicus [6] was Active. Besides, the values for the inhibition in vivo at 10 mg/kg in the assay on Rattus norvegicus [2] and in the assay with Rattus norvegicus [3] were 25% and 40%, respectively. In addition, in the assay listed under Homo sapiens, the Ratio Ki was above 78.8. Besides, the Ki was above 3940 nM on Cannabinoid receptor 2 and 50 nM at Cannabinoid receptor 1. The result in the assay with Rattus norvegicus [4] and with Rattus norvegicus [5] was inactive.

`Cc1c(C(=O)NCc2ccc(Cl)c(Cl)c2)nn(-c2ccc(Cl)cc2Cl)c1-n1c(C)ccc1C`: the result with Rattus norvegicus [1] and in the assay on Rattus norvegicus [7] was Active. Also, at 10 mg/kg the inhibition in vivo with Rattus norvegicus [2] was 25%. Besides, the Ratio Ki in the assay listed under Homo sapiens came to 141. The outcome in the assay with Rattus norvegicus [4] and in the assay on Rattus norvegicus [5] was inactive. In the assay with Rattus norvegicus [6] (6 h, route intraperitoneal), this compound yielded an inhibition in vivo at 1 mg/kg of 15%.

On to `COc1cc(CNC(=O)c2nn(-c3ccc(F)cc3F)c(-n3cccc3)c2C)c(Br)c(OC)c1OC`, for which the Ratio Ki in the assay listed under Homo sapiens worked out at 2.14. In addition, the inhibition constant (Ki) at Cannabinoid receptor 2 came to 739 nM; at Cannabinoid receptor 1 it was 345 nM.
